Assay results taken from ChEMBL document CHEMBL1123986, “Oral absorption of cephalosporin antibiotics. 2. Expanded structure-activity relationships of 7-(arylacetamido)-3-substituted cephalosporins” (1988).
Converted amounts (≈) assume the structure as drawn.

Experiments:
[1] = test system: Klebsiella aerogenes; experiment: Minimum inhibitory concentration against Enterobacter aerogenes; type: functional
In short: (§1)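 Agar dilution MIC in μg/mL. […] Organisms not run are marked not tested.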

[2] = test system: Escherichia coli; experiment: Minimum inhibitory concentration against Escherichia coli; type: functional; in short: as §1
[3] = test system: Haemophilus influenzae; experiment: Minimum inhibitory concentration by agar dilution method against (beta lactamase(+); type: functional; in short: as §1
[4] = test system: Haemophilus influenzae; experiment: Minimum inhibitory concentration by agar dilution method against Haemophilus influenzae (beta lactamase(-); type: functional; in short: as §1
[5] = test system: Klebsiella pneumoniae; experiment: Minimum inhibitory concentration against Klebsiella pneumoniae; type: functional; in short: as §1
[6] = test system: Streptococcus pneumoniae; experiment: Minimum inhibitory concentration against Streptococcus pneumoniae; type: functional; in short: as §1
[7] = test system: Staphylococcus aureus; experiment: Minimum inhibitory concentration against Staphylococcus aureus; type: functional; in short: as §1
[8] = test system: Salmonella typhi; experiment: Minimum inhibitory concentration against Salmonella typhi; type: functional, Salmonella enterica subsp. enterica serovar Typhi; conditions: Salmonella enterica
[9] = test system: Streptococcus pyogenes; experiment: Minimum inhibitory concentration against Streptococcus pyogenes; type: functional; in short: as §1
[10] = test system: Haemophilus influenzae; experiment: (§2) Minimum inhibitory concentration against Haemophilus influenzae; type: functional; in short: as §1
[11] = test system: Haemophilus influenzae; experiment: Minimum inhibitory concentration by agar dilution method against Haemophilus influenzae (beta lactamase(-)); type: functional; in short: as §1
[12] = test system: Klebsiella pneumoniae; experiment: Minimum inhibitory concentration by agar dilution method against Klebsiella pneumoniae; type: functional; in short: as §1
[13] = test system: Staphylococcus aureus; experiment: (§3) Effective dose administered orally (po) to 19-21-g random sex ICR mice at 1 hr and 5 hr intervals after intraperitoneal Staphylococcus aureus; type: functional
In short: (§4)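 Mouse protection: random-sex ICR mice, 19–21 g, challenged intraperitoneally from a frozen organism pool giving 50–500 LD50 per challenge dose. Drug given sc or po at 1 and 5 h post-infection. Five 2-fold dilution levels per compound, eight mice per dilution.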

[14] = test system: Streptococcus pneumoniae; experiment: (§5) Effective dose administered subcutaneously (sc) to 19-21-g random sex ICR mice at 1 hr and 5 hr intervals after intraperitoneal administration of Streptococcus pneumoniae; type: functional; in short: as §4
[15] = test system: Streptococcus pneumoniae; experiment: Efficacy against mouse infections caused by S. Pneumoniae measured as Minimum inhibitory concentration; type: functional
[16] = test system: Streptococcus pneumoniae; experiment: (§6) Effective dose administered orally (po) to 19-21-g random sex ICR mice at 1 hr and 5 hr intervals after intraperitoneal administration of Streptococcus pneumoniae; type: functional; in short: as §4
[17] = test system: Staphylococcus aureus; experiment: (§7) Effective dose administered subcutaneously (sc) to 19-21-g random sex ICR mice at 1 hr and 5 hr intervals after intraperitoneal administration of Staphylococcus aureus; type: functional; in short: as §4
[18] = test system: Staphylococcus aureus; experiment: Efficacy against mouse infections caused by Staphylococcus aureus measured as Minimum inhibitory concentration; type: functional
[19] = test system: Streptococcus pyogenes; experiment: (§8) Effective dose administered orally (po) to 19-21-g random sex ICR mice at 1 hr and 5 hr intervals after intraperitoneal Streptococcus pyogenes; type: functional; in short: as §4
[20] = test system: Streptococcus pyogenes; experiment: Efficacy against mouse infections caused by Streptococcus pyogenes measured as Minimum inhibitory concentration; type: functional
[21] = Ratio of ED50 value evaluated in Staphylococcus aureus by po to sc administration; type: functional
In short: (§9)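 Oral/subcutaneous effective-dose ratio. Both routes were dosed in random-sex ICR mice of 19–21 g at 1 and 5 h after an intraperitoneal challenge of 50–500 LD50 from a frozen organism pool. Each route used five 2-fold dilution levels with eight mice per level, and the po value was divided by the sc value.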

[22] = test system: Streptococcus pyogenes; experiment: (§10) Effective dose administered subcutaneously (sc) to 19-21-g random sex ICR mice at 1 hr and 5 hr intervals after intraperitoneal administration of Streptococcus pyogenes; type: functional; in short: as §4
[23] = test system: Mus musculus; experiment: Effective dose administered orally (po) to 19-21-g random sex ICR mice at 1 hr and 5 hr intervals after intraperitoneal Streptococcus pneumoniae; type: functional; in short: as §4
[24] = test system: Mus musculus; experiment: as §3; type: functional; in short: as §4
[25] = Ratio of ED50 value evaluated in Streptococcus pneumoniae by po to sc administration; type: functional; in short: as §9
[26] = Ratio of ED50 value evaluated in Streptococcus pyogenes by po to sc administration; type: functional; in short: as §9
[27] = test system: Streptococcus pneumoniae; experiment: Efficacy against mouse infections caused by S. Pneumoniae measured as Minimum inhibitory concentration
[28] = test system: Haemophilus influenzae; experiment: as §2; type: functional; in short: as §1; remark: listed apart in the source
[29] = test system: Mus musculus; experiment: as §5; type: functional; in short: as §4
[30] = test system: Salmonella typhi; experiment: Minimum inhibitory concentration by agar dilution method against Salmonella typhi; type: functional, Salmonella enterica subsp. enterica serovar Typhi; conditions: Salmonella enterica
[31] = test system: Mus musculus; experiment: as §6; type: functional; in short: as §4
[32] = test system: Mus musculus; experiment: as §7; type: functional; in short: as §4
[33] = test system: Mus musculus; experiment: as §8; type: functional; in short: as §4
[34] = test system: Mus musculus; experiment: as §10; type: functional; in short: as §4
[35] = test system: Staphylococcus aureus; experiment: Efficacy against mouse infections caused by Staphylococcus aureus measured as Minimum inhibitory concentration
[36] = test system: Streptococcus pyogenes; experiment: Efficacy against mouse infections caused by Streptococcus pyogenes measured as Minimum inhibitory concentration

| SMILES | MIC [1] [µg/mL] | MIC [2] [µg/mL] | MIC [5] [µg/mL] | MIC [6] [µg/mL] | MIC [7] [µg/mL] | MIC [8] [µg/mL] | MIC [9] [µg/mL] | MIC [10] [µg/mL] | Ratio [21] | ED50 [24] [mg/kg] | Ratio [25] | Ratio [26] | MIC [27] [µg/mL] | further results |
| --- | --- | --- | --- | --- | --- | --- | --- | --- | --- | --- | --- | --- | --- | --- |
| Nc1nc(CC(=O)N[C@@H]2C(=O)N3C(C(=O)O)=C(Cl)CS[C@H]23)c(-c2ccccc2)s1 | > 128 | > 128 | > 128 | 0.03 (≈ 0.0665 µM) | 0.03 (≈ 0.0665 µM) | > 128 | 0.03 (≈ 0.0665 µM) |  |  |  |  |  |  | MIC [3]: 16 µg/mL (≈ 35.5 µM); MIC [4]: 16 µg/mL (≈ 35.5 µM) |
| COC1=C(C(=O)O)N2C(=O)[C@@H](NC(=O)Cc3csc4ccccc34)[C@H]2SC1 | > 128 | > 128 |  | 0.5 (≈ 1.24 µM) | 0.25 (≈ 0.618 µM) | > 128 | 0.25 (≈ 0.618 µM) | 0.5 (≈ 1.24 µM) | 2 |  |  |  |  | MIC [11]: 8 µg/mL (≈ 19.8 µM); MIC [12]: > 128 µg/mL; ED50 [13]: 2.8 mg/kg; ED50 [14]: > 10 mg/kg; MIC [15]: 0.5 µg/mL (≈ 1.24 µM); ED50 [16]: > 10 mg/kg; ED50 [17]: 1.4 mg/kg; MIC [18]: 0.5 µg/mL (≈ 1.24 µM); ED50 [19]: > 10 mg/kg; MIC [20]: 0.25 µg/mL (≈ 0.618 µM); ED50 [22]: > 10 mg/kg |
| CC1(C)S[C@@H]2[C@H](NC(=O)COc3ccccc3)C(=O)N2[C@H]1C(=O)O [PENICILLIN V] |  |  |  |  |  |  |  |  | 11 | 0.46 | 1.1 | 3.9 |  | ED50 [23]: 2.3 mg/kg |
| Nc1nc(CC(=O)N[C@@H]2C(=O)N3C(C(=O)O)=C(Cl)CS[C@H]23)cs1 |  |  |  | 0.25 (≈ 0.667 µM) |  | 0.25 (≈ 0.667 µM) |  |  | 4.5 |  | 1.4 | 0.7 | 0.5 (≈ 1.33 µM) |  |
| O=C(CSc1cc(Cl)ccc1Cl)N[C@@H]1C(=O)N2C(C(=O)O)=C(Cl)CS[C@H]12 | > 128 | 32 (≈ 70.5 µM) | 32 (≈ 70.5 µM) | < 0.008 | 0.03 (≈ 0.0661 µM) |  | < 0.008 | 1 (≈ 2.2 µM) | 5.9 | 7.7 |  | 2.6 | 0.015 (≈ 0.0331 µM) | MIC [28]: 1 µg/mL (≈ 2.2 µM); ED50 [29]: 6.3 mg/kg; MIC [30]: 64 µg/mL (≈ 141 µM); ED50 [31]: > 25 mg/kg; ED50 [32]: 1.3 mg/kg; ED50 [33]: 7.2 mg/kg; ED50 [34]: 2.8 mg/kg; MIC [35]: 0.03 µg/mL (≈ 0.0661 µM); MIC [36]: 0.125 µg/mL (≈ 0.275 µM) |
| O=C(Cc1csc2ccccc12)N[C@@H]1C(=O)N2C(C(=O)O)=C(Cl)CS[C@H]12 |  |  |  |  |  | 128 (≈ 313 µM) |  |  | 2.4 |  | 2.4 | 1.4 |  |  |
